# What was measured:
# Assay type in all cases: functional
# Mus musculus [1] = assay: Percent increase in life span of DBA2 mice after inoculation with L1210 leukemia intravenously at a dose of 50 mg/kg per day; conditions: route intravenous
# How it was run: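 Female DBA2 mice inoculated iv on day 0 with 10^4 L1210 cells; drugs given iv as sulfate salts in physiological saline, mostly once on day 1. %ILS from all deaths and survivors as (T/C × 100) − 100; survivors scored on days 30 and 60.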
# Mus musculus [2] = assay: Percent increase in life span at dose 70 mg/kg/day in 10 mice implanted with P388 leukemia cell line
# How it was run: (§1)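 Female DBA2 mice inoculated iv on day 0 with 10^4 P388 cells; single iv treatment on day 1 with drug as sulfate salt in physiological saline. Survival followed; %ILS from all deaths and survivors as (T/C × 100) − 100, maximal MST 30 days; survivors counted on days 30 and 60. Most experiments confirmed three times.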
# Mus musculus [3] = assay: Number of survivors of DBA2 mice on 30th day after inoculation with L1210 leukemia cell line intravenously at a dose of 50 mg/kg/day; 0/10; conditions: route intravenous
# Mus musculus [4] = assay: Percent increase in life span at dose 80 mg/kg/day in 10 mice implanted with P388 leukemia cell line; how it was run: as §1
# Mus musculus [5] = assay: Percent increase in life span at dose 40 mg/kg/day in 10 mice implanted with P388 leukemia cell line; how it was run: as §1
# Mus musculus [6] = assay: Percent increase in life span at dose 55 mg/kg/day in 10 mice implanted with P388 leukemia cell line; how it was run: as §1
# Mus musculus [7] = assay: Number of survivors on 60th day at dose mg/kg/day in 10 mice implanted with P388 leukemia cell line; 1/10
# Mus musculus [8] = assay: Number of survivors on 60th day at dose mg/kg/day in 10 mice implanted with P388 leukemia cell line; 2/10
# Mus musculus [9] = assay: Percent increase in life span at dose 60 mg/kg/day in 10 mice implanted with P388 leukemia cell line; how it was run: as §1
# Mus musculus [10] = assay: Number of survivors on 30th day at dose 40 mg/kg/day in 10 mice implanted with P388 leukemia cell line; 1/10
# Mus musculus [11] = assay: Number of survivors on 60th day at dose mg/kg/day in 10 mice implanted with P388 leukemia cell line; 7/10
# Mus musculus [12] = assay: Number of survivors on 60th day at dose mg/kg/day in 10 mice implanted with P388 leukemia cell line; 5/10
# Mus musculus [13] = assay: Number of survivors on 30th day at dose 50 mg/kg/day in 10 mice implanted with P388 leukemia cell line; 2/10
# Mus musculus [14] = assay: Number of survivors on 30th day at dose 55 mg/kg/day in 10 mice implanted with P388 leukemia cell line; 7/10
# Mus musculus [15] = assay: Number of survivors of DBA2 mice on 60th day after inoculation with L1210 leukemia cell line intravenously at a dose of 50 mg/kg/day; 0/10; conditions: route intravenous
# Mus musculus [16] = assay: Number of survivors on 30th day at dose 70 mg/kg/day in 10 mice implanted with P388 leukemia cell line; 5/10
# Mus musculus [17] = assay: Number of survivors on 30th day at dose 80 mg/kg/day in 10 mice implanted with P388 leukemia cell line; 7/10
# Mus musculus [18] = assay: Number of survivors on 30th day at dose 60 mg/kg/day in 10 mice implanted with P388 leukemia cell line; 5/10
# Mus musculus [19] = assay: Percent increase in life span at dose 50 mg/kg/day in 10 mice implanted with P388 leukemia cell line; how it was run: as §1
# Mus musculus [20] = assay: Number of survivors on 60th day at dose mg/kg/day in 10 mice implanted with P388 leukemia cell line; 4/10
# Mus musculus [21] = assay: Number of survivors on 60th day at dose 15 mg/kg/day in 10 mice implanted with P388 leukemia cell line; 0/10
# Mus musculus [22] = assay: Number of survivors on 60th day at dose 20 mg/kg/day in 10 mice implanted with P388 leukemia cell line; 0/10
# Mus musculus [23] = assay: Percent increase in life span at dose 15 mg/kg/day in 10 mice implanted with P388 leukemia cell line; how it was run: as §1
# Mus musculus [24] = assay: Percent increase in life span at dose 20 mg/kg/day in 10 mice implanted with P388 leukemia cell line; how it was run: as §1
# Mus musculus [25] = assay: Number of survivors on 60th day at dose 50 mg/kg/day in 10 mice implanted with P388 leukemia cell line; 0/10
# Mus musculus [26] = assay: Percent increase in life span at dose 30 mg/kg/day in 10 mice implanted with P388 leukemia cell line; how it was run: as §1
# Mus musculus [27] = assay: Percent increase in life span at dose 5 mg/kg/day in 10 mice implanted with P388 leukemia cell line; how it was run: as §1
# Mus musculus [28] = assay: Number of survivors on 60th day at dose 30 mg/kg/day in 10 mice implanted with P388 leukemia cell line; 0/10
# Mus musculus [29] = assay: Number of survivors on 60th day at dose 40 mg/kg/day in 10 mice implanted with P388 leukemia cell line; 0/10
# Mus musculus [30] = assay: Number of survivors on 60th day at dose 5 mg/kg/day in 10 mice implanted with P388 leukemia cell line; 0/10
# Mus musculus [31] = assay: Number of survivors on 30th day at dose 20 mg/kg/day in 10 mice implanted with P388 leukemia cell line; 0/10
# Mus musculus [32] = assay: Number of survivors on 30th day at dose 30 mg/kg/day in 10 mice implanted with P388 leukemia cell line; 0/10
# Mus musculus [33] = assay: Number of survivors on 30th day at dose 40 mg/kg/day in 10 mice implanted with P388 leukemia cell line; 0/10
# Mus musculus [34] = assay: Number of survivors on 30th day at dose 5 mg/kg/day in 10 mice implanted with P388 leukemia cell line; 0/10
# Mus musculus [35] = assay: Number of survivors on 30th day at dose 50 mg/kg/day in 10 mice implanted with P388 leukemia cell line; 0/10
# Mus musculus [36] = assay: Number of survivors on 30th day at dose 15 mg/kg/day in 10 mice implanted with P388 leukemia cell line; 0/10
# Mus musculus [37] = assay: Percent increase in life span at dose 10 mg/kg/day in 10 mice implanted with P388 leukemia cell line; how it was run: as §1
# Mus musculus [38] = assay: Percent increase in life span at dose 6 mg/kg/day in 10 mice implanted with P388 leukemia cell line; how it was run: as §1
# Mus musculus [39] = assay: Percent increase in life span of DBA2 mice after inoculation with L1210 leukemia intravenously at a dose of 9 mg/lg per day
# Mus musculus [40] = assay: Number of survivors on 60th day at dose 12.5 mg/kg/day in 10 mice implanted with P388 leukemia cell line
# Mus musculus [41] = assay: Number of survivors on 60th day at dose 14 mg/kg/day in 10 mice implanted with P388 leukemia cell line
# Mus musculus [42] = assay: Number of survivors on 60th day at dose 6 mg/kg/day in 10 mice implanted with P388 leukemia cell line
# Mus musculus [43] = assay: Percent increase in life span at dose 8 mg/kg/day in 10 mice implanted with P388 leukemia cell line; how it was run: as §1
# Mus musculus [44] = assay: Number of survivors of DBA2 mice on 30th day after inoculation with L1210 leukemia cell line intravenously at a dose of 9 mg/kg/day; 0/10; conditions: route intravenous
# Mus musculus [45] = assay: Percent increase in life span at dose 11 mg/kg/day in 10 mice implanted with P388 leukemia cell line; how it was run: as §1
# Mus musculus [46] = assay: Percent increase in life span at dose 12.5 mg/kg/day in 10 mice implanted with P388 leukemia cell line; how it was run: as §1
# Mus musculus [47] = assay: Percent increase in life span at dose 14 mg/kg/day in 10 mice implanted with P388 leukemia cell line; how it was run: as §1
# Mus musculus [48] = assay: Percent increase in life span of DBA2 mice after inoculation with L1210 leukemia intravenously at a dose of 10 mg/lg per day
# Mus musculus [49] = assay: Number of survivors on 60th day at dose 8 mg/kg/day in 10 mice implanted with P388 leukemia cell line; how it was run: as §1
# Mus musculus [50] = assay: Number of survivors of DBA2 mice on 60th day after inoculation with L1210 leukemia cell line intravenously at a dose of 10 mg/kg/day; 0/10; conditions: route intravenous
# Mus musculus [51] = assay: Number of survivors of DBA2 mice on 30th day after inoculation with L1210 leukemia cell line intravenously at a dose of 10 mg/kg/day; 0/10; conditions: route intravenous
# Mus musculus [52] = assay: Number of survivors on 60th day at dose 10 mg/kg/day in 10 mice implanted with P388 leukemia cell line
# Mus musculus [53] = assay: Number of survivors on 60th day at dose 11 mg/kg/day in 10 mice implanted with P388 leukemia cell line
# Mus musculus [54] = assay: Number of survivors on 30th day at dose 11 mg/kg/day in 10 mice implanted with P388 leukemia cell line
# Mus musculus [55] = assay: Number of survivors on 30th day at dose 12.5 mg/kg/day in 10 mice implanted with P388 leukemia cell line
# Mus musculus [56] = assay: Number of survivors on 30th day at dose 14 mg/kg/day in 10 mice implanted with P388 leukemia cell line
# Mus musculus [57] = assay: Number of survivors on 30th day at dose 10 mg/kg/day in 10 mice implanted with P388 leukemia cell line
# Mus musculus [58] = assay: Number of survivors on 30th day at dose 6 mg/kg/day in 10 mice implanted with P388 leukemia cell line
# Mus musculus [59] = assay: Number of survivors of DBA2 mice on 60th day after inoculation with L1210 leukemia cell line intravenously at a dose of 9 mg/kg/day; 0/10; conditions: route intravenous
# How it was run: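 Female DBA₂ mice received 10⁴ L1210 cells iv on day 0. Compounds were given iv as sulfate salts in physiological saline, as a single dose on day 1 (mg/kg per day). Groups were 10 mice. Survivors were counted on day 60. Cells were maintained by ip passage in DBA₂ mice.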
# Mus musculus [60] = assay: Number of survivors on 30th day at dose 8 mg/kg/day in 10 mice implanted with P388 leukemia cell line
structure (smiles),measurement,setting,value
CCCCOC(=O)[C@H](Cc1c[nH]c2ccccc12)NC(=O)[C@@]1(O)[C@H](O)[C@]2(CC)C=CCN3CC[C@@]4(c5cc([C@@]6(C(=O)OC)C[C@H]7C[N@](CCc8c6[nH]c6ccccc86)C[C@](O)(CC)C7)c(OC)cc5N(C)[C@@]14C)[C@@H]32,ILS at 50 mg/kg/day,Mus musculus [1],44%
same,ILS at 70 mg/kg/day,Mus musculus [2],52%
same,Survivors,Mus musculus [3],0
same,ILS at 80 mg/kg/day,Mus musculus [4],> 216%
same,ILS at 40 mg/kg/day,Mus musculus [5],63%
same,ILS at 55 mg/kg/day,Mus musculus [6],> 163%
same,Survivors,Mus musculus [7],1
same,Survivors,Mus musculus [8],2
same,ILS at 60 mg/kg/day,Mus musculus [9],140%
same,Survivors,Mus musculus [10],1
same,Survivors,Mus musculus [11],7
same,Survivors,Mus musculus [12],5
same,Survivors,Mus musculus [13],2
same,Survivors,Mus musculus [14],7
same,Survivors,Mus musculus [15],0
same,Survivors,Mus musculus [16],5
same,Survivors,Mus musculus [17],7
same,Survivors,Mus musculus [18],5
same,ILS at 50 mg/kg/day,Mus musculus [19],31.6%
same,Survivors,Mus musculus [20],4
CC[C@]1(O)C[C@@H]2C[N@](CCc3c([nH]c4ccccc34)[C@@](C(=O)OC)(c3cc4c(cc3OC)N(C)[C@@]3(C)[C@@](O)(C(=O)N[C@@H](CC(C)C)C(N)=O)[C@H](O)[C@]5(CC)C=CCN6CC[C@]43[C@@H]65)C2)C1,Survivors,Mus musculus [21],0
same,Survivors,Mus musculus [22],0
same,ILS at 15 mg/kg/day,Mus musculus [23],8.7%
same,ILS at 20 mg/kg/day,Mus musculus [24],1.7%
same,Survivors,Mus musculus [25],0
same,ILS at 30 mg/kg/day,Mus musculus [26],1.7%
same,ILS at 40 mg/kg/day,Mus musculus [5],19%
same,ILS at 5 mg/kg/day,Mus musculus [27],1.7%
same,Survivors,Mus musculus [28],0
same,Survivors,Mus musculus [29],0
same,Survivors,Mus musculus [30],0
same,Survivors,Mus musculus [31],0
same,Survivors,Mus musculus [32],0
same,Survivors,Mus musculus [33],0
same,Survivors,Mus musculus [34],0
same,Survivors,Mus musculus [35],0
same,Survivors,Mus musculus [36],0
same,ILS at 50 mg/kg/day,Mus musculus [19],15.5%
CCOC(=O)C(CC(C)C)NC(=O)[C@@]1(O)[C@H](O)[C@]2(CC)C=CCN3CC[C@@]4(c5cc([C@@]6(C(=O)OC)C[C@H]7CN(CCc8c6[nH]c6ccccc86)C[C@](O)(CC)C7)c(OC)cc5N(C)[C@@]14C)[C@@H]32 (some centres not stated),ILS at 10 mg/kg/day,Mus musculus [37],> 146%
same,ILS at 6 mg/kg/day,Mus musculus [38],26.7%
same,ILS,Mus musculus [39],27%
same,Survivors,Mus musculus [40],1
same,Survivors,Mus musculus [41],0
same,Survivors,Mus musculus [42],0
same,ILS at 8 mg/kg/day,Mus musculus [43],46.5%
same,Survivors,Mus musculus [44],0
same,ILS at 11 mg/kg/day,Mus musculus [45],155%
same,ILS at 12.5 mg/kg/day,Mus musculus [46],> 146%
same,ILS at 14 mg/kg/day,Mus musculus [47],30%
same,ILS,Mus musculus [48],29.4%
same,Survivors,Mus musculus [49],1
same,Survivors,Mus musculus [50],0
same,Survivors,Mus musculus [51],0
same,Survivors,Mus musculus [52],2
same,Survivors,Mus musculus [53],0
same,Survivors,Mus musculus [54],3
same,Survivors,Mus musculus [55],6
same,Survivors,Mus musculus [56],2
same,Survivors,Mus musculus [57],7
same,Survivors,Mus musculus [58],0
same,Survivors,Mus musculus [59],0
same,Survivors,Mus musculus [60],2

# Reference: ChEMBL document CHEMBL1122917, “Vinblastin-23-oyl amino acid derivatives: chemistry, physicochemical data, toxicity, and antitumor activities against P388 and L1210 leukemias” (J Med Chem, 1985)
